Laboratory results: ChEMBL document CHEMBL1152789, “Synthesis of 2-(5-((5-(4-chlorophenyl)furan-2-yl)methylene)-4-oxo-2-thioxothiazolidin-3-yl)acetic acid derivatives and evaluation of their cytotoxicity and induction of apoptosis in human leukemia cells” (Bioorg Med Chem, 2009)
The source made the active and inactive calls. No cut-off for these calls is given here.

Legend:
K562 [1] = assay: Cytotoxicity against human K562 cells after 72 hrs by MTT assay; assay type: functional, cell-based; conditions: K562, 72 h
Summary of the method: (§1)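 Log-phase cells (1 × 10⁴/well) were plated in triplicate in RPMI 1640 with 10% heat-inactivated FBS and penicillin/streptomycin, at 37 °C in 5% CO2. Cells were treated with 10, 100 or 250 µM compound and harvested at 48 and 72 h. MTT (5 mg/ml) was added at 37 °C, formazan was dissolved in DMF/SDS detergent, and A570 was read minus a medium blank. Viability is expressed as % of DMSO vehicle, and IC50 was estimated at 72 h.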

K562 [2] = assay: Cytotoxicity against human K562 cells at >= 100 uM after 48 to 72 hrs by MTT assay; assay type: functional, cell-based; summary of the method: as §1
REH [3] = assay: Cytotoxicity against human REH cells at >= 100 uM after 48 to 72 hrs by MTT assay; assay type: functional, cell-based; summary of the method: as §1
REH [4] = assay: Cytotoxicity against human REH cells after 72 hrs by MTT assay; assay type: functional, cell-based; summary of the method: as §1
K562 [5] = assay: Cell cycle arrest in human K562 cells assessed as decline of G2/M phase after 48 hrs by PI staining based flow cytometry; assay type: functional
Summary of the method: (§2)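 K562 cells, 0.75 × 10⁵ cells/ml, incubated at 37 °C with 10, 50 and 100 µM compound for 48 h, with a DMSO vehicle control. Cells were washed, fixed in 70% ethanol, RNase A treated, and stained with propidium iodide for half an hour before flow cytometry. At least 10,000 cells were acquired per sample, and G0/G1 (subG1), G1, S and G2/M fractions were read from the DNA histograms.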

K562 [6] = assay: Induction of apoptosis in human K562 cells assessed as chromosomal DNA fragmentation at 100 uM after 72 hrs by agarose gel electrophoresis; assay type: functional, cell-based
Summary of the method: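 K562 cells were cultured with 10, 50 or 100 µM compound for 72 h, with a DMSO lane as control. Genomic DNA was extracted, resuspended in TE buffer, and run on a 1% agarose gel at 30 V for 6 h. Laddering or smearing was viewed by ethidium bromide staining.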

K562 [7] = assay: Cell cycle arrest in human K562 cells assessed as change in cell cycle pattern after 48 hrs by PI staining based flow cytometry; assay type: functional; summary of the method: as §2
K562 [8] = assay: Cell cycle arrest in human K562 cells assessed as accumulation at G0/G1 phase after 48 hrs by PI staining based flow cytometry; assay type: functional; summary of the method: as §2
K562 [9] = assay: Cell cycle arrest in human K562 cells assessed as decline of G1 phase after 48 hrs by PI staining based flow cytometry; assay type: functional; summary of the method: as §2

For `O=C(CN1C(=O)/C(=C/c2ccc(-c3ccc(Cl)cc3)o2)SC1=S)NCc1ccc(Br)cc1`, the IC50 (K562 [1]) was 68 µM, the Activity (K562 [2]) was “Active” and the Activity (REH [3]) was “Active”. The IC50 (REH [4]) was 75 µM.
`CCCCCCNC(=O)CN1C(=O)/C(=C/c2ccc(-c3ccc(Cl)cc3)o2)SC1=S` was tested, and the IC50 (K562 [1]) was 50 µM, the Activity (K562 [2]) was “Active” and the Activity (REH [3]) was “Active”. It also gave an IC50 (REH [4]) of 55 µM.
With `COc1ccc(CNC(=O)CN2C(=O)/C(=C/c3ccc(-c4ccc(Cl)cc4)o3)SC2=S)cc1` the IC50 (K562 [1]) was 40 µM, the Activity (K562 [5]) was “Active” and the Activity (K562 [2]) was “Active”. The Activity (K562 [6]) was “Active”, the Activity (REH [3]) was “Active” and the Activity (K562 [7]) was “Dose-dependent effect”. For the same compound, the IC50 (REH [4]) was 44 µM, the Activity (K562 [8]) was “Active” and the Activity (K562 [9]) was “Active”.
`O=C(CN1C(=O)/C(=C/c2ccc(-c3ccc(Cl)cc3)o2)SC1=S)NCc1ccc(F)cc1` showed an IC50 (K562 [1]) of 150 µM and an IC50 (REH [4]) of 165 µM.
With `O=C(CN1C(=O)/C(=C/c2ccc(-c3ccc(Cl)cc3)o2)SC1=S)Nc1nnn[nH]1` the IC50 (K562 [1]) was 52 µM, the Activity (K562 [2]) was “Active” and the Activity (REH [3]) was “Active”. The IC50 (REH [4]) was 50 µM.
For `N#Cc1ccc(NC(=O)CN2C(=O)/C(=C/c3ccc(-c4ccc(Cl)cc4)o3)SC2=S)cc1`, the IC50 (K562 [1]) was 85 µM and the IC50 (REH [4]) was 90 µM.
`N#Cc1cc(NC(=O)CN2C(=O)/C(=C/c3ccc(-c4ccc(Cl)cc4)o3)SC2=S)ccc1C(F)(F)F` showed an IC50 (K562 [1]) of over 250 µM and an IC50 (REH [4]) of over 250 µM.
With `Cc1cccc(CNC(=O)CN2C(=O)/C(=C/c3ccc(-c4ccc(Cl)cc4)o3)SC2=S)c1` the IC50 (K562 [1]) was 48 µM, the Activity (K562 [5]) was “Active” and the Activity (K562 [2]) was “Active”. For the same compound, the Activity (REH [3]) was “Active”, the Activity (K562 [7]) was “Dose-dependent effect” and the IC50 (REH [4]) was 53 µM. The Activity (K562 [8]) was “Active” and the Activity (K562 [9]) was “Active”.
For `O=C(CN1C(=O)/C(=C/c2ccc(-c3ccc(Cl)cc3)o2)SC1=S)NCc1ccc(C(F)(F)F)cc1`, the IC50 (K562 [1]) was 155 µM and the IC50 (REH [4]) was 170 µM.
For `O=C(CN1C(=O)/C(=C/c2ccc(-c3ccc(Cl)cc3)o2)SC1=S)NCc1ccccc1Cl`, the IC50 (K562 [1]) was 64 µM, the Activity (K562 [2]) was “Active” and the Activity (REH [3]) was “Active”. It also gave an IC50 (REH [4]) of 70 µM.
`Cc1ccc(CNC(=O)CN2C(=O)/C(=C/c3ccc(-c4ccc(Cl)cc4)o3)SC2=S)cc1` was tested, and the IC50 (K562 [1]) was 45 µM, the Activity (K562 [2]) was “Active” and the Activity (REH [3]) was “Active”. The IC50 (REH [4]) was 45 µM.
